Experiments:
CCRF-CEM [1] = test: (§1) Relative activity when compared to the activity of aminopterin in CCRF-CEM Human leukemia cell at a concentration of 50 uM; type: functional
In short: (§2)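 Used purified folylpolyglutamate synthetase (FPGS) isolated from CCRF-CEM human leukemia cells. Each compound was tested as an alternative substrate. Activity was read as [3H]glutamate incorporation and expressed relative to aminopterin as reference substrate at 50 μM. Test compounds were examined at concentrations up to 200 μM.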

Dihydrofolate reductase = molecular target: T1, Dihydrofolate reductase (Homo sapiens, UniProt P00374); test: Compound was tested for its inhibitory activity on Recombinant Human Dihydrofolate Reductase.
T1 sequence (P00374 whole entry): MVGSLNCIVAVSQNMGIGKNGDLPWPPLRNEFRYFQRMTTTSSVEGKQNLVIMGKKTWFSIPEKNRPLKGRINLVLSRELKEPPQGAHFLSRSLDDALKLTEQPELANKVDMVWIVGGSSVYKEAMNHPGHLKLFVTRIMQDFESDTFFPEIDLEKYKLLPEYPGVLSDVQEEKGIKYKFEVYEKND

H35R0.3 [2] = test: Compound was tested for growth inhibition of H35 Hepatoma cells.; type: functional, cell-based; conditions: Rattus norvegicus
In short: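 H35 hepatoma cells grown 24 h, then exposed to compound for a 6-h pulse (24–30 h); growth read as cell counts after 72 h in culture medium.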

H35R0.3 [3] = test: Compound was tested for inhibition of folinic acid transport in H35 Hepatoma cells.; type: functional, cell-based; conditions: Rattus norvegicus
CCRF-CEM [4] = test: Relative activity when compared to the activity of aminopterin in CCRF-CEM Human leukemia cell at a concentration of 200 uM; type: functional; in short: as §2
H35R0.3 [5] = test: Compound was tested for its inhibitory activity in tumor cell growth in H35R cells; type: functional, cell-based; conditions: Rattus norvegicus
H35R0.3 [6] = test: Compound was tested for its inhibitory activity in tumor cell growth in H35 hepatoma cells; type: functional, cell-based; conditions: Rattus norvegicus
CCRF-CEM [7] = test: Compound was tested for its inhibitory activity in tumor cell growth in CCRF-CEM in human.; type: functional, cell-based
Manca = test: Compound was tested for its inhibitory activity manca tumor cell growth; type: functional, cell-based; conditions: Homo sapiens
[8] = molecular target: T2, Folylpolyglutamate synthase, mitochondrial (Homo sapiens, UniProt Q05932); test: Compound was evaluated for the inhibition of Folyl-polyglutamate synthase in CCRF-CEM Human leukemia cell.
T2 sequence (Q05932 whole entry): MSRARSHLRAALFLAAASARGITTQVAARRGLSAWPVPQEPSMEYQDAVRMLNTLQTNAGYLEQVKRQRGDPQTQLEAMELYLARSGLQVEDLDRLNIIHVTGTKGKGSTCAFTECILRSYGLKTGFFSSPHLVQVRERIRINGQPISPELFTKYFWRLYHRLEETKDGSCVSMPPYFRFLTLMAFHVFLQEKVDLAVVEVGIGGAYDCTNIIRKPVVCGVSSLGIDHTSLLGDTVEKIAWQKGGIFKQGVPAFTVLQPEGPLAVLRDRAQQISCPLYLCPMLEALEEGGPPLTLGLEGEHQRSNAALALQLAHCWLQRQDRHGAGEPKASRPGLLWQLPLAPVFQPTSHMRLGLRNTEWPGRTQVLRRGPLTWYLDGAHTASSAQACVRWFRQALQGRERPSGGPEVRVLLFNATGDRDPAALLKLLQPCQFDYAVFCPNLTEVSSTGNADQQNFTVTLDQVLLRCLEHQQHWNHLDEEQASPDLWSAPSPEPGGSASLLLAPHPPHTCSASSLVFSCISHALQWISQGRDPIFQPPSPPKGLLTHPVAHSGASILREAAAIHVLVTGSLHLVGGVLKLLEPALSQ
In short: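 Purified folylpolyglutamate synthetase from CCRF-CEM human leukemia cells, with 50 µM aminopterin as substrate. Increasing amounts of test compound were added to the assay mixture. Activity was read as [3H]glutamate incorporation, and inhibition was expressed as IC50.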

H35R0.3 [9] = test: Compound was tested for inhibition of folinic acid transport in H35 Hepatoma cells; No Inhibition at 50 uM; type: functional, cell-based, Rattus norvegicus
CCRF-CEM [10] = test: as §1; type: functional; remark: listed apart in the source
In short: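 Purified folylpolyglutamate synthetase from CCRF-CEM human leukemia cells; substrate activity measured as [3H]glutamate incorporation with compound up to 200 μM, expressed relative to aminopterin at 50 μM.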

Compound	Relative activity (CCRF-CEM [1])	IC50 (Dihydrofolate reductase)	IC50 (H35R0.3 [2])	IC50 (H35R0.3 [3])	Relative activity (CCRF-CEM [4])	IC50 (H35R0.3 [5])	IC50 (H35R0.3 [6])	IC50 (CCRF-CEM [7])	IC50 (Manca)	IC50 [8]	IC50 (H35R0.3 [9])	Relative activity (CCRF-CEM [10])
Nc1nc(N)c2nc(CCc3ccc(C(=O)N[C@@H](CCC(=O)O)C(=O)O)cc3)cnc2n1	60	4.1 nM	–	–	–	–	–	–	–	–	–	–
C=C(CC(NC(=O)c1ccc(CCc2cnc3nc(N)nc(N)c3n2)cc1)C(=O)O)C(=O)O (stereo not drawn)	–	8.8 nM	> 20000 nM	5500 nM	<2	18400 nM	39 nM	13 nM	9.9 nM	> 200000 nM	–	–
CN(Cc1cnc2nc(N)nc(N)c2n1)c1ccc(C(=O)NC(C(=O)O)C(O)CC(=O)O)cc1 (stereo not drawn)	<3	5.3 nM	–	–	–	5600 nM	85 nM	–	48 nM	> 200000 nM	No inhibition	–
C=C(CC(NC(=O)c1ccc(C(CC)Cc2cnc3nc(N)nc(N)c3n2)cc1)C(=O)O)C(=O)O (stereo not drawn)	–	5.8 nM	14000 nM	1500 nM	<1	14000 nM	6.3 nM	7.4 nM	3.8 nM	118000 nM	–	–
C=C(CC(NC(=O)c1ccc(N(C)Cc2cnc3nc(N)nc(N)c3n2)cc1)C(=O)O)C(=O)O (stereo not drawn)	–	6.4 nM	3900 nM	7000 nM	<1	21000 nM	16 nM	30 nM	26 nM	> 200000 nM	–	–
Nc1nc(N)c2nc(CCc3ccc(C(=O)NC(C(=O)O)C(O)CC(=O)O)cc3)cnc2n1 (stereo not drawn)	<3	5.9 nM	–	–	–	–	–	–	29 nM	> 50000 nM	–	–
Nc1nc(N)c2nc(CNc3ccc(C(=O)N[C@@H](CCC(=O)O)C(=O)O)cc3)cnc2n1 [AMINOPTERIN]	–	–	–	–	–	–	–	–	–	–	–	100
CN(Cc1cnc2nc(N)nc(N)c2n1)c1ccc(C(=O)N[C@@H](CCC(=O)O)C(=O)O)cc1 [METHOTREXATE]	–	–	85 nM	18000 nM	–	–	–	–	–	–	–	–
